Assay outcomes (PubChem BioAssay)
This is a sample that favours compounds with a hit; in the whole collection about 0.6% have one here.
GSK3beta inhib: human GSK3beta kinase inhibition; P49841; GST-GSK3beta kinase, ADP-Glo luminescence, 60 min; stronger effect = lower value; activity score (negative = inhibition), % at 10 µM; 300,000 tested, 0.038% active;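 active = more than half of replicate wells score below -50%, meaning over 50% inhibition versus plate controls; inconclusive = some replicates but at most half score below -50%; inactive = no replicate scores below -50%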;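 note: 0% = median DMSO wells and -100% = median GW8510 positive control wells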
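Test system – GST-tagged human GSK3beta kinase, cell-free · Incubation – 60 min enzyme reaction, room temperature · Signal – ADP-Glo luminescence · Also added – peptide substrate and ATP at 25 µM · Controls – DMSO neutral wells and GW8510 at 20 µM as positive · Buffer or medium – Tris/MgCl2 kinase buffer · Measure – Luminescence-derived activity versus plate DMSO and GW8510 wells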
STK33 inh: blocks human STK33 kinase activity; purified STK33, MBP phosphorylation, ADP-Glo luminescence; inhibition, % at 10 µM; 320,000 tested, 0.073% active;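 active = inhibition at or above 25%, using the most active replicate where run in duplicate; inactive = inhibition below 25%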
GSK3 alpha inh: human GSK-3 alpha kinase inhibition | ADP-Glo luminescence, 60 min | 320,000 tested, 0.1% active | AID 2650 | inhibition, % at 10 µM | P49840;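 active = more than half of replicates show inhibition above 20%; inconclusive = some but at most half of replicates above 20% inhibition; inactive = no replicate shows inhibition above 20%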;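 note: GST-tagged GSK-3 alpha with peptide substrate and 25 µM ATP; 0% = DMSO neutral wells and 100% = GW8510 positive control wells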
Target sequence (P49840 whole entry, looked up): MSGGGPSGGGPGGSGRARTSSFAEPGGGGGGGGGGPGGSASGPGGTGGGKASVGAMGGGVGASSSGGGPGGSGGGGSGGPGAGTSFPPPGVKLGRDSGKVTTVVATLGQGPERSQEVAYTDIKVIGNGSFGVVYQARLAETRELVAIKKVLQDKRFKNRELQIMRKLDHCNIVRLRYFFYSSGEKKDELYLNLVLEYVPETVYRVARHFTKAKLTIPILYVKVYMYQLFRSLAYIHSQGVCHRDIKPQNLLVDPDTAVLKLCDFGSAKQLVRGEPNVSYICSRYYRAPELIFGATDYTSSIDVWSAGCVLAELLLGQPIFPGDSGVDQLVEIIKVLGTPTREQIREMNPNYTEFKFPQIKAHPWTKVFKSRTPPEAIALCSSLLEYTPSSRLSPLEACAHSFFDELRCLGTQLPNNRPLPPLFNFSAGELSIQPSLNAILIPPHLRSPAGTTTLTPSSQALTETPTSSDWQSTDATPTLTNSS
PolyA inhibitor: blocks polyadenylation in yeast reporter cells | S. cerevisiae SKY197-pL101 polyadenylation reporter, beta-gal luminescence; efflux-impaired pdr1/pdr3 knockout yeast; score 100 = 6 SD above DMSO | activity score, % at 12 µM | 300,000 tested, 0.02% active | AID 1875;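 active = lowest replicate activity score at least 50, where 100 means six control SD above control mean; inconclusive = lowest score under 50 but half or more replicates reach 50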;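 note: yeast exposed to compound for 9 h at 30 °C; higher score means more reporter readthrough which indicates perturbed polyadenylation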
Efflux pump mplx: inhibitors of Candida antifungal efflux pumps expressed in yeast | inhibition, % at 10 µM | AID 485275 | S. cerevisiae Candida pump triplex, Nile Red efflux | 330,000 tested, 0.44% active;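 active = plate passing quality check with inhibition over a set limit, or well fluorescence over plate mean plus 4 SD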;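 note: Nile Red retained in pooled yeast measured as flow cytometry median fluorescence; 0% = buffer negative control and 100% = Enniatin B positive control; higher means more Nile Red kept so more efflux inhibition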
Yeast cmpd fluor: flagged as fluorescent in efflux inhibitor counter-screen; 1,700 tested, 4% active; S. cerevisiae AD/pABC3, compound fluorescence, flow cytometry; fluorescence ratio to DMSO, % at 10 µM; shares compounds with Efflux pump mplx;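 active = fluorescence ratio to DMSO above its plate's cutoff, the plate mean ratio plus 5 SD, cut at about 210% in these data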;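 note: unstained yeast with no Nile Red so the signal is compound autofluorescence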
Mdr1 pump inh: Candida Mdr1 efflux pump inhibition. shares compounds with Efflux pump mplx. inhibition, % at 10 µM. S. cerevisiae AD/CaMDR1, Nile Red efflux, flow cytometry. 1,700 tested, 1% active; in the data active = inhibition above about 26%;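 note: 0% = DMSO vehicle and 100% = reference inhibitor; higher means more Nile Red retained so more efflux inhibition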
CaCdr2 efflux inh: inhibitors of Candida albicans Cdr2 efflux pump | AID 588520 | shares compounds with Efflux pump mplx | Nile Red retention ratio vs DMSO, % at 10 µM | 1,700 tested, 4% active | S. cerevisiae AD/CaCDR2, Nile Red retention, flow cytometry; in the data active = Nile Red retention ratio vs DMSO above about 190%;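 note: higher ratio means more blocking of Cdr2 efflux of the dye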
Cdr1 pump inh: inhibitors of Candida albicans Cdr1 efflux pump. shares compounds with Efflux pump mplx. S. cerevisiae AD/CaCDR1, Nile Red efflux, flow cytometry. inhibition, % at 10 µM. 1,700 tested, 1% active;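 active = inhibition above the screen-wide mean plus twice its standard deviation, cut at about 32% in these data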
* hit, by the source's call; ? = inconclusive; . = no result shown; + = active, no number.

SMILES	GSK3beta inhib	STK33 inh	GSK3 alpha inh	PolyA inhibitor	Efflux pump mplx	Yeast cmpd fluor	Mdr1 pump inh	CaCdr2 efflux inh	Cdr1 pump inh
CCOc1ccc(C2Nc3ccc4ccccc4c3-c3c2c(=O)oc2ccccc32)cc1 (stereo not drawn)	0.5	0.1	-2.6	-12.9	0.6*	118.2	0.5	107.2	1.1
COc1ccc(CSCC(=O)N/N=C/c2ccccc2O)cc1	4.1	0.4	-0.8	16.3	-0.1	.	.	.	.
COCc1cc(N2CCOCC2)nc(-c2ccccc2)n1	1.9	-0.7	-0.8	0.0	0.1	.	.	.	.
CCN(CC)C(=O)Cn1c(C)c(/C=C/c2cc[n+](C)cc2)c2ccccc21	2.4	-1.3	-1.2	-9.0	0.4	365.4*	0.5	120.5	0.2
CSc1cccc(NS(=O)(=O)c2cn(C)cn2)c1	-5.9	12.1	3.6	-1.2	1.3*	98.6	-0.3	80.3	0.0
CCOC(=O)c1ccccc1NC(=O)c1cn(-c2ccc(OC)cc2)c(=O)c2ccccc12	1.4	1.1	-0.3	-1.9	15.2*	93.7	0.1	101.5	0.0
CCC(C)/C(C)=N/NC(=O)CNS(=O)(=O)c1ccc([N+](=O)[O-])cc1 (stereo not drawn)	-0.6	-1.7	-0.6	20.1	-0.1	.	.	.	.
COc1cccc(C(C(=O)NC(C)(C)C)N(C(=O)CCC(=O)Nc2cc(C)on2)C(C)C)c1OC (stereo not drawn)	-1.4	-1.1	-0.8	5.5	0.1	111.5	0.1	105.7	0.1
Cc1ccc(NC(=O)c2ccc(-n3cccn3)c([N+](=O)[O-])c2)cc1	0.5	-3.7	1.3	4.8	-0.1	.	.	.	.
Cc1cc(C(F)(F)F)cc(NNC(=O)NC(=O)c2ccccc2Cl)n1	-3.7	-1.3	-0.5	-4.7	0.2	.	.	.	.
Cc1cc(C)c(S(=O)(=O)Nc2ccc(O)cc2)cc1C	-0.8	-0.8	-0.2	10.8	0.0	.	.	.	.
Cc1noc(C)c1CSCC(=O)Nc1ccc(S(=O)(=O)C(F)F)cc1	1.0	-1.1	-3.2	-7.5	0.2	.	.	.	.
C/C(=N\NC(=O)c1cc(Cl)ccc1O)c1ccc(Br)s1	3.7	-0.4	-0.3	4.3	7.6*	95.3	-0.3	103.6	0.0
O=C(O)c1ccc(/C=C2/SC(=S)N(Cc3ccccc3)C2=O)cc1	-0.3	0.3	-0.8	-43.5	0.0	.	.	.	.
COc1cc(/C=C/C(=O)O)ccc1O	-1.6	7.5	1.6	1.0	-0.1	.	.	.	.
Cc1c(C)n(Cc2ccccc2)c2ncnc(Cl)c12	-2.4	0.9	-0.4	-9.4	-0.2	.	.	.	.
CC(C)c1ccc(NC(=O)C2=NNC(=O)CC2)cc1	0.6	-1.3	-1.7	-14.9	-0.1	.	.	.	.
O=C1/C(=C/c2ccccn2)SC(=S)N1Nc1ncc(C(F)(F)F)cc1Cl	.	.	.	.	.	100.0	-0.1	92.0	-0.1
Cc1c(C)n(-c2ccccc2)c2ncnc(NCCN(C)C)c12	-1.7	0.8	0.4	8.4	0.0	.	.	.	.
CCOC(=O)c1ccccc1NC(=O)c1cn(-c2ccc(C)c(C)c2)c(=O)c2ccccc12	3.9	0.0	-2.7	-27.8	-0.1	.	.	.	.
CN(c1ccc(OCC(=O)OCC(=O)Nc2ccc(F)cc2)cc1)S(=O)(=O)c1ccc(Cl)cc1	-2.4	-0.5	-1.9	-2.0	0.1	.	.	.	.
CCN1C(=O)c2cccc3c(S(=O)(=O)N(C(=O)c4cccnc4)c4ccc(OC)cc4)ccc1c23	-20.2	-1.4	-2.7	8.6	12.7*	101.5	0.2	99.6	0.1
Cc1ccnc(NCc2c(O)ccc3ccccc23)c1	0.4	1.1	2.0	20.2	0.1	.	.	.	.
CC1=C(C(=O)OCc2ccc3c(c2)OCO3)C(c2ccccc2OCc2ccccc2)NC(=O)N1 (stereo not drawn)	2.1	0.2	-1.1	-3.2	0.1	.	.	.	.
O=C(NCc1ccc(F)cc1)c1noc2c1CCCCC2	-2.6	.	.	-1.8	.	.	.	.	.
SMILES	GSK3beta inhib	STK33 inh	GSK3 alpha inh	PolyA inhibitor	Efflux pump mplx	Yeast cmpd fluor	Mdr1 pump inh	CaCdr2 efflux inh	Cdr1 pump inh
CC(C)(O)C#Cc1ccc(CN2CCN(Cc3ccsc3)C(CCO)C2)s1 (stereo not drawn)	0.8	-0.8	-2.6	-6.2	0.0	.	.	.	.
COc1ccccc1C(=O)Nc1ccc(C2=NNC(=O)CC2C)cc1 (stereo not drawn)	22.4	10.6	-0.8	7.7	1.0*	98.6	-0.2	107.8	0.0
Cc1ccccc1OCCNc1cc(N2CCN(CCO)CC2)ccc1[N+](=O)[O-]	2.6	-0.3	-1.6	-11.2	18.9*	106.8	-0.2	95.4	0.0
CCOC(=O)c1c(NC(=S)NCC2CCCO2)sc(C)c1C (stereo not drawn)	0.6	-1.3	-4.7	2.0	0.2	.	.	.	.
COc1cc(/C=C(\C#N)C(=O)NCCc2ccccc2)cc(OC)c1O	-2.8	-0.4	0.1	-27.3	0.0	.	.	.	.
COc1cccc(COc2ccc3c(C)c(Cc4ccccc4)c(=O)oc3c2)c1	0.1	-0.2	1.1	17.3	0.2	.	.	.	.
CC(C)NC(=O)N(C)C[C@H]1Oc2c(NC(=O)Nc3ccc4c(c3)OCO4)cccc2C(=O)N([C@H](C)CO)C[C@@H]1C	.	.	.	.	0.0	99.0	-0.2	100.7	0.0
CCc1nnc2n1N=C(c1ccc(OC)cc1)CS2	-1.1	10.5	7.6	9.8	0.8*	90.5	-0.8	86.7	-0.5
CC(C)n1cc(/C=C/c2cc[n+](C)cc2)c2ccccc21	-2.8	.	.	0.0	.	472.1*	1.2	95.4	0.5
CC(C)(C)OC(=O)N1CCN(C(=O)c2ncn(Cc3ccccc3)c2C(=O)N2CCN(C(=O)OC(C)(C)C)CC2)CC1	.	-1.6	-1.5	.	0.1	.	.	.	.
Oc1ccc(CCNc2ncnc3ccc(Cl)cc23)cc1	-4.0	8.9	4.7	3.9	1.0*	100.3	-0.3	113.8	0.0
Cc1ccc(NC(=O)CCOc2ccccc2C)cc1C	-0.9	-3.8	-0.3	6.4	0.0	.	.	.	.
NC(=O)CC(NC(=O)Cc1ccc(Cl)cc1)c1ccc(NC2CCCCCCC2)c([N+](=O)[O-])c1 (stereo not drawn)	2.9	-0.3	-2.2	?	-0.1	.	.	.	.
COc1ccc(S(=O)(=O)N2CCOC2CNC(=O)C(=O)NCc2ccc(F)cc2)cc1OC (stereo not drawn)	1.2	-0.5	-1.4	-5.2	0.1	108.3	-0.3	93.0	-0.3
CC(C)Cc1cc(CNC(=O)C2CCC(=O)N(Cc3cccc(C(F)(F)F)c3)C2)on1 (stereo not drawn)	1.7	-0.6	-0.4	12.2	9.2*	105.0	-0.1	95.1	-0.3
